Compound activity: PubChem BioAssay, Broad Institute
IDH1 mut inh – IDH1 R132H (human) inhibition; AID 624101; inhibition, % at 10 µM; 70,000 tested, 0.18% active; IDH1 R132H reductase, diaphorase/resazurin fluorescence, 60 min; in the data active = inhibition above about 34%; inconclusive = no clear call, values can overlap the other calls; inactive = below about 11%;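 also: 0% = DMSO and 100% = no enzyme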
Target sequence (O75874 whole entry R132H): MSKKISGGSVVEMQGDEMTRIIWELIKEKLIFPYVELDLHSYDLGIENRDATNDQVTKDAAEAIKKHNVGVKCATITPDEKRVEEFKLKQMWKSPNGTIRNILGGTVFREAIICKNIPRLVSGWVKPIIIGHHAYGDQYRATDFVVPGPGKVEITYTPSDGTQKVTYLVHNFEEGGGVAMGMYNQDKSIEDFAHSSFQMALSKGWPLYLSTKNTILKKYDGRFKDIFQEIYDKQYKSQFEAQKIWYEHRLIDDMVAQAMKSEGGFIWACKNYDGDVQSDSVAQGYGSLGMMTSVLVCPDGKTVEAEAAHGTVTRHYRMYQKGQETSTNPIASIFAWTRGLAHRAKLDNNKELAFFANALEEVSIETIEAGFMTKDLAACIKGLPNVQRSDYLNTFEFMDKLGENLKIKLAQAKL
KDM4C inh – inhibitors of human demethylase GASC-1 KDM4C; Q9H3R0; GST-KDM4C 2-372, H3K9me3 peptide, LANCE TR-FRET; inhibition, % at 12.5 µM; 96,000 tested, 0.15% active; AID 720574;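 active = mean replicate inhibition above about 25%, with at least 55% of replicates also reaching it, limit read from the data, passing the limit was not always enough; inconclusive = only one of those two conditions met; inactive = neither condition met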
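System: N-terminal GST-fused human GASC-1 (KDM4C) fragment, residues 2-372 / Amount: 10 nM GST-KDM4C in enzyme reaction / Also added: H3K9me3 peptide with Fe(II)/2OG / Times: 30 min demethylation and 1 h detection at room temperature / Signal: LANCE TR-FRET / Read-out basis: Fall in 671/618 emission ratio as inhibition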
T cruzi growth-1 – blocks T. cruzi growth in NIH3T3 culture | T. cruzi beta-gal in NIH3T3, GalScreen luminescence, 90 h | inhibition, % at 8.34 µM | 77,000 tested, 5.9% active;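 active = mean inhibition above about 93%, with at least 55% of replicates each passing it, limit read from the data, passing the limit was not always enough; inconclusive = only one of those two conditions holds; inactive = neither condition holds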
T cruzi growth-2 – inhibitors of T. cruzi proliferation | shares compounds with T cruzi growth-1 | T. cruzi beta-gal in NIH3T3, GalScreen luminescence, 90 h | AID 651739 | 5,600 tested, 72% active | inhibition, % at 8.35 µM;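 active = mean replicate inhibition above about 95% and at least 55% of replicates individually reaching it, limit read from the data; inconclusive = only one of the two criteria is met; inactive = neither criterion is met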
T cruzi growth-3 – inhibitors of T. cruzi proliferation; shares compounds with T cruzi growth-1; T. cruzi beta-gal in NIH3T3, GalScreen luminescence, 90 h; inhibition, % at 2.09 µM; 5,600 tested, 21% active; AID 651740;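 active = mean inhibition above about 95%, with at least 55% of replicates also reaching it, limit read from the data; inconclusive = meets just one of the two conditions; inactive = meets neither condition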;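 also: plate controls were neutral control median for no effect and positive control median for full effect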
3T3 cytotox – cytotoxicity in mouse NIH/3T3 fibroblasts; shares compounds with T cruzi growth-1; NIH/3T3 viability, CellTiter-Glo ATP luminescence, 90 h; cytotoxicity (signal decrease), % at 8.35 µM; 5,600 tested, 14% active;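 active = mean signal decrease across replicates above about 35% based on untreated-well scatter, with enough replicates individually passing, limit read from the data; inconclusive = no rule stated though some were filed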;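 also: 0% = median of neutral control wells and 100% = median of positive control wells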
NIH3T3 tox 2 – kills mouse NIH/3T3 fibroblasts; shares compounds with T cruzi growth-1; NIH/3T3 viability, CellTiter-Glo ATP luminescence, 90 h; inhibition, % at 24.9 µM; 5,600 tested, 56% active;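 active = mean loss of cell viability signal at or above a set limit, and enough replicates individually reaching it; inconclusive = meets only the mean limit or only the replicate share; inactive = meets neither condition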;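 also: 0% = median of neutral control wells and 100% = median of positive control wells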
Starred values were filed as active, the others as inactive; ? = inconclusive; · = no result shown. Many of the other results were omitted from the sample, so hits are more common in it than they were.

SMILES	IDH1 mut inh	KDM4C inh	T cruzi growth-1	T cruzi growth-2	T cruzi growth-3	3T3 cytotox	NIH3T3 tox 2
COc1ccccc1NC(=O)C1CC(=O)n2c(nc3ccccc32)N1 (centres undefined)	0.4	·	·	·	·	·	·
N#C[C@H]1[C@H](c2ccc(-c3ccccc3F)cc2)[C@H](CO)N1C(=O)C1CC1	·	-0.7	29.9	·	·	·	·
COc1ccc(-c2cc(=O)[nH]c(SCc3nc4ccccc4c(=O)[nH]3)n2)cc1	0.2	·	·	·	·	·	·
O=C(CN1C(=O)c2ccccc2S1(=O)=O)Nc1ccccc1Br	0.1	·	·	·	·	·	·
O=C(NC1CCCC1)N1CCCCN2[C@H](CO)[C@H](c3ccc(-c4ccccc4)cc3)[C@H]2C1	·	-0.8	104.0*	84.4	86.2	2.5	103.6*
CN(CC(=O)Nc1ccc([N+](=O)[O-])cc1)S(=O)(=O)c1cc(Cl)ccc1Cl	0.1	·	·	·	·	·	·
Cn1c(SCC(N)=O)nnc1-c1cccc(Cl)c1	0.9	·	·	·	·	·	·
Cn1c(SCC(=O)Nc2ccc(Oc3ccc(Cl)cc3)cc2)nnc1-c1ccccc1O	0.1	·	·	·	·	·	·
O=C(Nc1ccc(F)c(Cl)c1)C1CC(=O)n2ncnc2N1 (centres undefined)	0.4	·	·	·	·	·	·
C[C@@H]1CCCCO[C@H](CN(C)C(=O)Cc2ccccc2)[C@H](C)CN([C@@H](C)CO)C(=O)c2cc(NC(=O)Nc3ccc(F)cc3)ccc2O1	-1.2	·	99.9*	103.1*	10.3	-23.7	-34.0
C[C@H](CO)N1C[C@H](C)[C@H](CN(C)S(=O)(=O)c2ccc(Cl)cc2)OCCCC[C@H](C)Oc2ccc(NS(=O)(=O)c3ccccc3)cc2C1=O	·	-1.5	?	99.2*	86.5	-3.7	-15.0
Cc1ccc(-c2ccc([C@@H]3[C@H](CO)N4CCCCN(C(=O)Nc5cccc(F)c5)C[C@@H]34)cc2)cc1	·	·	80.7	·	·	·	·
CCNc1nc(SCC(N)=O)nc(N2CCOCC2)n1	-0.2	·	·	·	·	·	·
C[C@@H]1CCCCO[C@@H](CN(C)C(=O)Nc2ccc(C(F)(F)F)cc2)[C@H](C)CN([C@@H](C)CO)C(=O)c2cc(NC(=O)Nc3ccc(F)cc3)ccc2O1	·	0.6	105.8*	101.1*	102.8*	-10.0	2.6
O=S(=O)(c1ccccc1F)N1CCCCN2[C@H](C1)[C@@H](c1ccc(-c3ccccc3)cc1)[C@@H]2CO	·	·	69.1	·	·	·	·
CCCc1c(C)nc2ccc(Br)cc2c1SCCC(=O)O	3.0	·	·	·	·	·	·
Cc1ccc(Cl)cc1NC(=O)CCCN1C(=O)c2ccccc2C1=O	0.0	·	·	·	·	·	·
C[C@@H]1CCCCO[C@H](CN(C)C(=O)C2CCCCC2)[C@@H](C)CN([C@@H](C)CO)C(=O)c2cc(NC(=O)Nc3ccc(C(F)(F)F)cc3)ccc2O1	1.9	-0.5	120.5*	97.8*	106.2*	-13.1	-8.4
COc1ccc(-c2csc3ncn(CC(=O)Nc4ccccc4)c(=O)c23)cc1	0.6	·	·	·	·	·	·
C[C@H]1CCCCO[C@H](CN(C)C(=O)Cc2ccccc2)[C@@H](C)CN([C@@H](C)CO)C(=O)c2cc(NC(=O)Nc3ccc(F)cc3)ccc2O1	0.7	-1.3	101.0*	106.0*	-41.7	-16.5	19.8
COc1ccc(NC(=O)Nc2cccc3c2O[C@@H](CN(C)Cc2ccc(Cl)c(Cl)c2)[C@H](C)CN([C@H](C)CO)C3=O)cc1	·	2.1	108.5*	105.5*	107.3*	-0.5	55.7*
COc1cccc(C#Cc2ccc([C@@H]3[C@@H](CO)N(C(=O)C4CC4)[C@H]3C#N)cc2)c1	·	-2.3	92.5	·	·	·	·
Cc1nc(Oc2ccc(Cl)cc2)c(C(=O)O)c(C)c1Cl	0.3	·	·	·	·	·	·
CCC(=O)N1CCCCN2[C@H](CO)[C@H](c3ccc(-c4ccc(F)cc4)cc3)[C@H]2C1	·	-0.1	93.1	·	·	·	·
O=C(COc1ccc(Br)cc1)Nc1ccc2nn(-c3ccc(F)cc3)nc2c1	0.0	·	·	·	·	·	·
SMILES	IDH1 mut inh	KDM4C inh	T cruzi growth-1	T cruzi growth-2	T cruzi growth-3	3T3 cytotox	NIH3T3 tox 2
C[C@H]1CN([C@@H](C)CO)S(=O)(=O)c2ccc(-c3cccc(C#N)c3)cc2O[C@H]1CN(C)C(=O)c1ccc(F)cc1	-2.1	0.9	103.3*	88.6	43.9	30.0	78.2*
C[C@@H]1CCCCO[C@@H](CN(C)S(=O)(=O)c2ccc(F)cc2)[C@@H](C)CN([C@H](C)CO)C(=O)c2cc(NC(=O)Nc3ccc(C(F)(F)F)cc3)ccc2O1	·	-0.3	103.6*	110.9*	106.1*	?	62.1*
C/C=C/c1ccc2c(c1)O[C@H](CN(C)Cc1ccccc1)[C@@H](C)CN([C@@H](C)CO)S2(=O)=O	-0.3	0.3	116.5*	100.5*	103.6*	14.1	103.9*
C[C@@H]1CN([C@H](C)CO)C(=O)c2c(c3ccccc3n2C)-c2ccccc2CO[C@@H]1CN(C)Cc1cccnc1	1.8	0.1	111.5*	108.8*	53.2	0.6	51.2*
CCC(=O)N1CCCCN2[C@@H](CO)[C@@H](c3ccc(-c4ccc(F)cc4)cc3)[C@@H]2C1	·	-0.4	106.9*	78.8	68.9	16.0	69.6*
N#Cc1ccc(-c2ccc3c(c2)[C@H]2[C@H](CCN2C(=O)c2ccccc2F)[C@H](CO)N3)cc1	·	1.3	88.3	·	·	·	·
COc1ccccc1NC(=O)Cn1cc(C(=O)C2CCCCC2)c2ccccc21	-0.3	·	·	·	·	·	·
CN(C)C(=O)c1ccc(-c2ccc3c(c2)[C@H]2[C@H](CCN2C(=O)c2ccccc2F)[C@@H](CO)N3)cc1	·	-1.9	53.1	·	·	·	·
C[C@H]1CCCCO[C@H](CN(C)C(=O)Nc2ccc3c(c2)OCO3)[C@@H](C)CN([C@@H](C)CO)C(=O)c2cc(NC(=O)Cc3ccccc3)ccc2O1	·	-0.6	?	90.1	60.2	-6.8	23.1
CN(C)C(=O)c1ccc(-c2ccc3c(c2)[C@H]2[C@H](CCN2C(=O)C2CC2)[C@@H](CO)N3C)cc1	·	-2.4	101.7*	100.9*	99.1*	13.8	25.5
